From PubChem BioAssay
GalR3 antag: human GalR3 antagonism | HEK293 GalR3-CNG cAMP membrane potential fluorescence; galR3 body fused to GalR1 C-terminus | inhibition, % at 3 µM | hit rate 0.44% among 360,000 | AID 651719;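 active = inhibition above the screen-wide average plus 3 SD, cut at about 13% in these data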;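 note: forskolin and galanin both at EC90 stimulate the cells; cAMP rise reported by CNG channel membrane potential dye signal; 0% = forskolin plus galanin with DMSO and 100% = forskolin alone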
Target sequence (O60755 1-299 limits assumed): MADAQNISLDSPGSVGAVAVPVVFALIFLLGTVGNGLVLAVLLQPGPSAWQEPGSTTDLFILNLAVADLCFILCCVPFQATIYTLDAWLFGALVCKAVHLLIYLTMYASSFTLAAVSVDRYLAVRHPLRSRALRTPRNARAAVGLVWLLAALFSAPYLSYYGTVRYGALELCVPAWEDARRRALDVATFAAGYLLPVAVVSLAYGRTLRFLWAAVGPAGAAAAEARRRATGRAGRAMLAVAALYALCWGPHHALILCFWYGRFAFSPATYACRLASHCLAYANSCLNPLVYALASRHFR
Efflux pump inh: blocks antifungal efflux pumps in multiplex yeast assay; S. cerevisiae Candida pump triplex, Nile Red efflux; inhibition, % at 10 µM; hit rate 0.44% among 330,000; AID 485275;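 active = plate passing quality check with inhibition over a set limit, or well fluorescence over plate mean plus 4 SD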;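 note: Nile Red retained in pooled yeast measured as flow cytometry median fluorescence; 0% = buffer negative control and 100% = Enniatin B positive control; higher means more Nile Red kept so more efflux inhibition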
MC4R antag cAMP: antagonists of human melanocortin 4 receptor (MC4R) | hit rate 0.48% among 360,000 | MC4R-expressing cells, MTII-stimulated cAMP, LANCE TR-FRET | inhibition, % at 6.5 µM | P32245;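 active = inhibition above its plate's cutoff, the mean of tested wells on that plate plus 3 SD, cut at about 29% in these data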;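 note: 0% = Melanotan II alone and 100% = Melanotan II plus saturating MCL0020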
Target sequence (P32245 whole entry, looked up): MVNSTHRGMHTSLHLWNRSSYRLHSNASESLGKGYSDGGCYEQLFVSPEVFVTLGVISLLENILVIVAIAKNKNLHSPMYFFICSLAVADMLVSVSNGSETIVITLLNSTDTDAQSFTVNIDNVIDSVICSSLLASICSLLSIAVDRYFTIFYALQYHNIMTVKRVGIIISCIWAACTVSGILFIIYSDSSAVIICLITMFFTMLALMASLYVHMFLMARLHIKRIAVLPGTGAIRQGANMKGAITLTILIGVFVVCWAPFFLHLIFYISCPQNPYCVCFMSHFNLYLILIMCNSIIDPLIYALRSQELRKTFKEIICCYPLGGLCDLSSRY
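Test system: U2OS cells stably expressing human melanocortin 4 receptor (MC4R); also added: Melanotan II challenge; compound: 6.5 µM single dose; timing: 30-min compound preincubation, 1-h Melanotan II challenge, 1-h detection, room temperature; signal: Eu-cAMP/anti-cAMP TR-FRET, emission 671 nm; repeats: one well per compound, no replicates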
TAG inh: reduces triacylglycerol accumulation in H9c2 cells | hit rate 0.66% among 230,000 | inhibition, % at 12.5 µM | Nile Red lipid (TAG) fluorescence; cells loaded with 200 µM oleic acid | AID 651582;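 active = pattern-corrected inhibition of lipid staining of at least 50% with the nuclear-stain viability signal not falling by more than 50%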;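 note: 0% = DMSO wells and 100% = triacsin C control wells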
Calb FLC: C. albicans growth modulation with fluconazole. C. albicans CaCi-2 + fluconazole, Alamar Blue growth, 48 h. growth inhibition, % (test concentration not listed). hit rate 0.57% among 300,000. AID 1979;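 active = growth inhibition above about 58% in most replicates, limit read from the data, passing the limit was not always enough; inconclusive = exactly half the replicates above a set limit; inactive = most replicates below a set limit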;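 note: all wells also contain fluconazole at 8 µg/ml as a sub-toxic cotreatment; 0% = median of DMSO wells and 100% = median of geldanamycin control wells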
MC4R barr agon: human MC4R agonism via beta-arrestin; P32245; U2OS MC4R beta-arrestin complementation, luminescence; percent of melanotan II response, DMSO zero; activation, % at 8.9 µM; hit rate 0.98% among 360,000;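 active = activation above a per-plate cutoff, the mean activation of sample wells on that plate plus 3 SD, cut at about 8% in these data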
GalR3 conf: confirmation of human galanin receptor 3 antagonists. hit rate 59% among 1,600. AID 652245. inhibition, % at 3 µM. HEK293 GalR3 CNG cAMP biosensor, membrane potential fluorescence; galR3 fused to GalR1 carboxy tail; challenged with forskolin and galanin at EC90. shares compounds with GalR3 antag;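 active = inhibition above the primary screen's cutoff, the mean inhibition of all screened compounds plus 3 SD, cut at about 13% in these data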;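 note: 0% = forskolin plus galanin and 100% = forskolin alone with DMSO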
CNG parental: parental cell agonism counter-screen for GalR3 antagonists | hit rate 10% among 1,600 | shares compounds with GalR3 antag | activation, % at 3 µM | AID 652268 | HEK293-CNG parental cells, cAMP membrane potential fluorescence; normalised: DMSO wells 0%, forskolin wells 100%; in the data active = activation above about 1.3%
Starred values were filed as active, the others as inactive; u = inconclusive; x = no result shown. An excerpt weighted towards active compounds, which were near 2.9% of everything screened.

SMILES	GalR3 antag	Efflux pump inh	MC4R antag cAMP	TAG inh	Calb FLC	MC4R barr agon	GalR3 conf	CNG parental
O=C(Nc1ccc(NC(=O)c2ccc(Cl)cc2Cl)cc1)c1ccc2c(c1)OCO2	-7	0	15	x	2	-1	x	x
CCOc1ccc(-n2c(SCc3ccc([N+](=O)[O-])cc3)nnc2-c2ccccc2)cc1	70*	2	13	x	0	1	72*	1.3*
C[C@@H]1CNC(=O)c2c(C(=O)N[C@@H](Cc3c[nH]c4ccccc34)C(=O)OC(C)(C)C)ncn21	-5	x	-1	4	x	-1	x	x
Cn1c(C(=O)O)cc2cc(Oc3ccccc3)ccc21	-7	0	9	x	14	0	x	x
CC1CCCCC1NC(=O)COC(=O)c1c2c(nc3ccccc13)/C(=C\c1ccco1)CC2 (stereo not given)	-2	x	17	12	x	-3	x	x
O=C(CN1C(=O)c2cccnc2Oc2ccc(Cl)cc21)NC1CCCC1	-6	0	3	x	-3	-1	x	x
COc1ccc(C(=O)N2CCCC2(C)C(=O)O)cc1C(F)(F)F (stereo not given)	-6	x	12	4	x	0	x	x
N#Cc1ccccc1S(=O)(=O)NC(=O)[C@H]1O[C@@H](n2cnc3c(N)ncnc32)[C@H](O)[C@@H]1O	21*	x	x	x	x	x	45*	1.4*
CNc1nc2c(N)ncnc2n1[C@H]1O[C@@H](CO)[C@H](O)[C@@H]1O	26*	1	10	x	-5	1	40*	0
CC1Oc2ccccc2C=C1/C=N/Nc1ccc(C(=O)O)cc1 (stereo not given)	14*	0	2	32	-6	1	14*	0
COc1ccccc1NC(=O)CSc1nc(N)c(-c2ccccc2)c(=O)[nH]1	46*	0	-1	-3	4	-3	38*	1
O=C(O)c1cc(N/N=C/c2ccc3c(c2)OCCO3)ccc1Cl	-2	0	16	x	x	-2	x	x
COCCNC(=S)N(C)[C@H]1C[C@H]2c3[nH]c4cccc(-c5ccccc5)c4c3CCN2C(=O)[C@H]1[C@H](C)O	-4	x	x	x	x	x	x	x
Cc1cc(/C=N/n2cnnc2)c(C)n1-c1ccc(OCc2ccc(Cl)cc2)cc1	41*	0	-5	-23	5	-1	64*	1
COc1ccccc1NC(=O)CCCc1nc(-c2ccc(OC)c(OC)c2)no1	23*	0	2	9	-5	0	16*	0
Cc1cc(C)n(C(=O)COc2ccc(Cl)cc2Cl)n1	14*	0	17	x	2	1	16*	0
Cc1cc(NC(=O)Cc2ccccc2)c2ccccc2n1	13*	0	-2	-29	-1	-2	65*	0
Cc1ccccc1S(=O)(=O)NC(=O)C1(C)CCN1C(=O)Cc1ccccc1Cl (stereo not given)	-3	x	9	-15	x	-1	x	x
CC(C)N=C(N)N=C(N)Nc1ccc(Cl)cc1	x	0	12	11	x	-1	x	x
CC(=O)Oc1ccc2c(=O)oc(-c3ccccc3)nc2c1	-9	0	15	7	-9	0	x	x
CCOc1cc(/C=C2\CCC/C(=C\c3cc(Cl)c(O)c(OCC)c3)C2=O)cc(Cl)c1O	24*	0	-10	19	-8	5	53*	0
CN1C[C@@H]2[C@@H]3C(=O)N(C)C(=O)[C@@H]3[C@](C)(C1=O)N2C(=O)c1ccc(C(C)(C)C)cc1	-5	x	10	-8	x	-2	x	x
CC(C)C(=O)N1CCCC1(C)C(=O)Nc1ccc(F)cc1 (stereo not given)	-7	x	5	-13	x	0	x	x
C=Cc1ccc(CC2(C)C(=O)Nc3ccc(-c4cccnc4)cc32)cc1 (stereo not given)	2	x	9	-27	x	-1	x	x
COc1ccc(-c2nc3cc(NC(=O)Cc4ccc(OC)c(OC)c4)ccc3o2)cc1	38*	0	-4	x	36	-1	11	0
SMILES	GalR3 antag	Efflux pump inh	MC4R antag cAMP	TAG inh	Calb FLC	MC4R barr agon	GalR3 conf	CNG parental
Cc1ccc(CNC(=O)Cn2cnc(C(=O)Nc3ccc(C)c(C)c3)n2)o1	-5	0	-4	18	x	-2	x	x
COc1ccc([C@H]2C[C@@H](O)[C@H](n3cc(COC(=O)c4ccccc4)nn3)CN2CC2CCCCC2)cc1	-5	x	4	-12	x	1	x	x
Cc1ccccc1OCCCCn1cnc2ccccc21	77*	0	-7	-21	42	3	19*	-1
CCN1/C(=C\c2ccc3cc(C)ccc3[n+]2CC)Sc2cc(C)c(C)cc21	59*	x	0	-60	104*	3	74*	6.3*
CN(CCO)c1cc(Sc2nc3ccccc3s2)c2nonc2c1[N+](=O)[O-]	28*	0	-20	x	u	-6	51*	1
COc1cc(-c2cc(C(=O)Nc3ccccc3N3CCOCC3)c3ccccc3n2)cc(OC)c1OC	9	0	6	x	-4	1	x	x
COc1ccc(NC(=O)Cn2nc(C(=O)O)c3ccccc3c2=O)cc1Cl	13*	0	-4	x	-4	-1	2	0
CCOc1cc(CNc2ccc(OC)cc2)cc(Br)c1OCC(=O)NC(C)(C)C	-5	0	-12	x	-4	-3	x	x
FC(F)(F)c1cccc(/C=N/NC(=S)NC2CCCCC2)c1	90*	0	5	-16	-19	6	84*	2.5*
Cc1[nH]nc(SCC(=O)N2CCCCCC2)c1[N+](=O)[O-]	14*	0	1	17	-2	-3	4	0
COCCCn1c(=O)/c(=C\c2ccccc2OC(F)F)s/c1=C(/C#N)C(N)=O	-7	0	-2	0	-17	2	x	x
Cn1nccc1C(=O)Nn1cnnc1	x	0	5	-9	2	0	6	0
Cc1cccc(-c2nc3ccccc3c(=O)n2NC(=O)/C=C/c2ccc([N+](=O)[O-])cc2)c1	45*	0	-3	2	117*	-2	34*	0
COc1ccccc1-c1cnc(C(O)c2ccc(C)cc2C)[nH]1 (stereo not given)	-6	x	11	0	x	-3	x	x
COc1cc(C(Nc2ccc(S(=O)(=O)NCC3CCCO3)cc2)C(=O)NC(C)(C)C)cc(OC)c1OC (stereo not given)	16*	0	9	2	2	-2	10	0
COc1cc2c(OC(C)=O)c3c(c(-c4ccc5c(c4)OCO5)c2cc1OC)C(=O)OC3	-7	0	1	x	66	-1	x	x
